Sampled rows, rich in hits. Any-hit rate of the full collection: about 2.6%.
miR-122 sensor: miR-122 Renilla sensor signal increase in Huh7, primary screen, miR-122 inhibitor project, cell-based, single point, plate reader. Huh7 miR-122 Renilla luciferase sensor, 48 h; neutral wells = 0, positive control = 100. activation (reporter increase), % at 12.5 µM. actives 0.3% (n = 340,000);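 active = mean replicate activation score at least 90 and every replicate individually at or above 90; inconclusive = only one of the two criteria met; inactive = neither criterion met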;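 note: higher luciferase means less miR-122 activity so hits act as miR-122 inhibitors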
ERAP1 inh: human ERAP1 aminopeptidase inhibitors, primary screen, biochemical, single point, plate reader; Endoplasmic reticulum aminopeptidase 1 (Homo sapiens), Q9NZ08; recombinant ERAP1, Leu-AMC fluorescence, 60 min; inhibition, % at 10.7 µM; actives 0.15% (n = 340,000); AID 652197, 2013;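 active = mean replicate inhibition of at least 30%, or all replicates individually reaching that 30% level; inactive = mean below 30% and not every replicate reaching it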
INS-1E GSIS act: GLuc luminescence reporter in INS-1E cells, primary screen for activators of glucose-dependent secretion of insulin; actives 0.61% (n = 370,000); INS-1E GLuc reporter insulin secretion, 2-3 h; activation, % at 16.6 µM;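 active = lowest replicate activation of at least 40%, so every replicate reaches that level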
E-selectin induc: E-selectin induction in HUVECs, primary screen, imaging, HUVEC, immunofluorescence imaging, single point; normalized: neutral wells 0, TNF-alpha wells 100; actives 0.37% (n = 260,000); activation, % at 7.58 µM; P16581;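 active = mean E-selectin-positive cell signal at least 10% of the positive control, reached in at least 60% of replicates, without over 20% cell loss; inconclusive = no rule given, readout overlaps actives, possibly toxicity-flagged; inactive = the rest, including those meeting only one limit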
Target sequence (P16581 whole entry, looked up): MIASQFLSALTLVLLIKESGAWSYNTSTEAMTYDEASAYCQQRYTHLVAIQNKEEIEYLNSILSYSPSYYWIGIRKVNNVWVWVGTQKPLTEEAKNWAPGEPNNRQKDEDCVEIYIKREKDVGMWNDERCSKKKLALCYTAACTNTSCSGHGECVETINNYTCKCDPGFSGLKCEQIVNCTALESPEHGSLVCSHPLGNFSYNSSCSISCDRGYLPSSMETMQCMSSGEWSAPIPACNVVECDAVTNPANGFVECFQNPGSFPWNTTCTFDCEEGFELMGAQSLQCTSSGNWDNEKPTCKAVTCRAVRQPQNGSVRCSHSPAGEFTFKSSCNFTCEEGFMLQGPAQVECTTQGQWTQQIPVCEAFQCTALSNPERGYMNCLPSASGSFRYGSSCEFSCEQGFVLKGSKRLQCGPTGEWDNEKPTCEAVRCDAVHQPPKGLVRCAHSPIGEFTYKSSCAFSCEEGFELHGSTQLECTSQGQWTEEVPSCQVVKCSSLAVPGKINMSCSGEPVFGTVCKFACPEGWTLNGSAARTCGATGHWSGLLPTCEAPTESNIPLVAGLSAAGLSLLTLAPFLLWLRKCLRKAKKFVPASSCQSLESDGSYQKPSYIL
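assay system = HUVEC, human umbilical vein endothelial cells | input = 3,000 HUVEC seeded per well | medium = EGM-2 growth medium on 0.1% gelatin-coated wells | dosing = one compound dose added by pin transfer | signal = immunofluorescence imaging | read-out basis = % PE-positive cells | control set = TNF-alpha, DMSO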
DENV2 CPE rescue: inhibitors of DENV2 cytopathic effect, primary screen, cell-based, plate reader, single concentration. DENV2-infected cells, cytopathic effect rescue. CPE inhibition, % at 9.99 µM. actives 1.7% (n = 350,000). AID 651640, 2012; in the data active = CPE inhibition above about 20%, passing the limit was not always enough; inconclusive = no clear call, values can overlap the other calls; tested in BHK-21 cells
CFTR F508del cor: F508del CFTR correction, initial screen, CFBE line, single point; activity (quench increase), % at 7.58 µM; CFBE cells, YFP halide quenching; stimulated with forskolin plus potentiator P3; % fluorescence drop versus neutral controls; AID 720511, 2013; actives 0.36% (n = 350,000);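 active = mean added fluorescence quench of at least 8% versus neutral control, with both replicates also reaching 8%; inconclusive = only one of the mean or replicate conditions met; inactive = mean below 8% and not both replicates reaching 8%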;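 note: cells transiently co-express mutant CFTR-F508del with the halide-sensitive YFP; corrector assay measuring rescue of mutant channel to the surface after 24 h compound exposure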
Of the large screens only hits and unclear results are named; the others gave an inactive call; [ ] = dose if it differs, or a comment.

CC(=O)Nc1ccc(NS(=O)(=O)c2ccc3ccccc3c2)cc1	miR-122 sensor 105 (no result: ERAP1 inh, INS-1E GSIS act, E-selectin induc, DENV2 CPE rescue, CFTR F508del cor)
CN(Cc1ccccc1)c1nc2c(c(=O)[nH]c(=O)n2C)n1CCOc1ccccc1	none (no result: ERAP1 inh, INS-1E GSIS act, E-selectin induc, DENV2 CPE rescue, CFTR F508del cor)
O=C(Nc1ccc(F)c(Cl)c1)Nn1cnnc1	DENV2 CPE rescue 76
C/C(CC1CC(COCC(C)C)OC1=O)=N\NC(N)=S (stereo not drawn)	DENV2 CPE rescue 91 (no result: miR-122 sensor, E-selectin induc)
COc1ccc(-c2ccc3c(c2)[C@H]2[C@H](CCN2S(=O)(=O)c2ccc(OC)cc2)[C@H](CO)N3)cc1	DENV2 CPE rescue 54 (no result: ERAP1 inh)
C[C@@H]1CN([C@@H](C)CO)C(=O)c2cccc(NS(=O)(=O)c3ccccc3)c2O[C@@H]1CN(C)Cc1ccc(C(=O)Nc2ccccc2N)cc1	miR-122 sensor 181[16.7 µM]
COc1cccc(-c2cccc(-c3nc(C(=O)Nc4ccc(-c5ccccc5)cc4)cc4c3[C@@H](CCO)N(S(=O)C(C)(C)C)C4)c2)c1 (stereo partly drawn)	E-selectin induc 35.7, DENV2 CPE rescue inconclusive (no result: miR-122 sensor)
Cc1ccc(S(=O)(=O)SC/C=C/CSS(=O)(=O)c2ccc(C)cc2)cc1	none
Cc1cc(C(F)F)n2ncc(C(=O)NCc3ccccc3F)c2n1	none (no result: miR-122 sensor, E-selectin induc)
C[C@H](CO)N1C[C@H](C)[C@@H](CN(C)C(=O)Cc2ccncc2)Oc2ncc(C#C[C@@H](C)O)cc2C1=O	none
CC(C)N(CCC#N)C(=O)Nc1ccc2c(c1)CCO2	E-selectin induc 74 (no result: miR-122 sensor, ERAP1 inh)
CCc1csc(N2[C@@H](C#N)[C@@H](c3ccccc3C3=CCCC3)[C@@H]2CO)n1	none (no result: miR-122 sensor, ERAP1 inh)
COc1ccc(CN(C)C[C@H]2Oc3c(NC(=O)c4ccc(-c5nccs5)cc4)cccc3C(=O)N([C@@H](C)CO)C[C@@H]2C)cc1	DENV2 CPE rescue 22 (no result: E-selectin induc)
CCCNC(=O)Nc1ccc2c(c1)OC[C@H](C)N(C(=O)CC)C[C@H](C)[C@@H](OC)CN(C)C2=O	DENV2 CPE rescue 31 (no result: miR-122 sensor)
C[C@H](CO)N1C[C@H](C)[C@@H](CN(C)S(C)(=O)=O)Oc2ccc(NC(=O)CCCCCC(=O)Nc3ccccc3N)cc2CC1=O	E-selectin induc 36
CCOC(=O)Nc1ccc(S(=O)(=O)N2CCOCC2)cc1	none (no result: ERAP1 inh, INS-1E GSIS act, E-selectin induc, DENV2 CPE rescue, CFTR F508del cor)
Cc1cc2oc3ccc(NCCCn4ccnc4)cc3c(=O)c2cc1C	none (no result: miR-122 sensor, ERAP1 inh, DENV2 CPE rescue)
Cc1ccc(S(=O)(=O)N(C)C[C@H]2OCCCC[C@H](C)Oc3ccc(NC(=O)Nc4c(C)noc4C)cc3C(=O)N([C@H](C)CO)C[C@@H]2C)cc1	none (no result: E-selectin induc)
C[C@H](CO)N1C[C@H](C)[C@H](CN(C)S(C)(=O)=O)Oc2ccc(N(C)C)cc2CC1=O	none
O=S(=O)(N[C@H]1CC[C@@H](CCn2cc(-c3ccccc3F)nn2)O[C@H]1CO)c1ccc(F)cc1	none (no result: miR-122 sensor)
O=S(=O)(NC1CCCCC1)c1cccc(-c2nnc(-c3ccccc3)o2)c1	miR-122 sensor 100 (no result: ERAP1 inh, INS-1E GSIS act, E-selectin induc, DENV2 CPE rescue, CFTR F508del cor)
COc1ccc(S(=O)(=O)Nc2ccc3c(c2)C(=O)N([C@@H](C)CO)C[C@@H](C)[C@@H](CN(C)Cc2ccc(C(=O)Nc4ccccc4N)cc2)O3)cc1	E-selectin induc 34.2
CCNC(=O)[C@H]1[C@H](CO)[C@H]2Cn3c(ccc(-c4ccccc4F)c3=O)[C@@H]1N2S(C)(=O)=O	none (no result: miR-122 sensor)
COCC(=O)N1C[C@H](C)[C@@H](OC)CN(C)C(=O)c2ccc(NC(=O)Nc3ccccc3)cc2OC[C@@H]1C	none (no result: miR-122 sensor)
C[C@@H]1CN([C@@H](C)CO)C(=O)c2cc(NC(=O)Cc3cn(C)c4ccccc34)ccc2O[C@H]1CN(C)C(=O)Nc1ccccc1	DENV2 CPE rescue 35
CCC(=O)Nc1ccc2c(c1)OC[C@H](C)N(Cc1ccccn1)C[C@@H](C)[C@H](OC)CN(C)C2=O	DENV2 CPE rescue 32 (no result: miR-122 sensor)
Cc1ccc(-n2nnnc2SCC(=O)N2c3ccccc3NC(=O)C2(C)C)cc1	miR-122 sensor 160 (no result: ERAP1 inh, INS-1E GSIS act, E-selectin induc, DENV2 CPE rescue, CFTR F508del cor)
O=C(CN1CCOc2ccccc21)NCc1ccc(Cl)cc1	CFTR F508del cor 9.2 (no result: miR-122 sensor, ERAP1 inh)
C[C@H](CO)N1C[C@H](C)[C@H](CN(C)S(=O)(=O)c2ccc(F)cc2)Oc2c(NC(=O)Nc3cccc4ccccc34)cccc2C1=O	none (no result: INS-1E GSIS act, E-selectin induc)
O=C(COC(=O)C1CCC1)NC(=O)c1ccccc1	INS-1E GSIS act 42.0
COc1cccc(NC(=O)CN(C)C(=O)CCCc2c[nH]c3ccccc23)c1	none
COc1ccc(S(=O)(=O)Nc2ccc3c(c2)OC[C@H](C)NC[C@@H](C)[C@@H](OC)CN(C)C3=O)cc1	none
COc1ccc(OC)c2[nH]c(C(=O)N/N=C/c3ccccc3O)cc12	CFTR F508del cor 14 (no result: miR-122 sensor, E-selectin induc)
O=C(C1CCCC1)N1CC(=O)N2[C@@H](CO)[C@@H](c3ccc(C#CC4CCCC4)cc3)[C@@H]2C1	none (no result: miR-122 sensor)
CCCN1C[C@H](C)[C@@H](OC)CN(C)C(=O)c2ccc(NC(=O)Nc3c(C)noc3C)cc2OC[C@H]1C	DENV2 CPE rescue 20.9
CCCCN(C(=O)c1cc(-c2ccco2)nc2ccccc12)c1c(N)n(CCCC)c(=O)[nH]c1=O	DENV2 CPE rescue 109 (no result: miR-122 sensor, E-selectin induc)
Cc1ccc(CSCc2ccc(C(=O)NCCCN3CCOCC3)o2)cc1	none
C[C@H]1CN([C@@H](C)CO)S(=O)(=O)c2ccc(-c3cccc(C#N)c3)cc2O[C@H]1CN(C)C(=O)c1ccncc1	none
CC(=NNC(=S)Nc1ccc(C)cc1)c1ccccn1	CFTR F508del cor 16
CCCNC(=O)N(C)C[C@H]1Oc2cc(-c3ccccc3F)ccc2S(=O)(=O)N([C@H](C)CO)C[C@@H]1C	none (no result: miR-122 sensor, ERAP1 inh)
Cc1ccc(S(=O)(=O)Nc2cccc3c2O[C@H](CN(C)S(=O)(=O)c2ccc(C)cc2)[C@@H](C)CN([C@H](C)CO)C3=O)cc1	none (no result: INS-1E GSIS act)
COc1ccc(C(=O)c2cnc[nH]2)cc1OC	INS-1E GSIS act 69.8
CC1(C)CC(N2CCCC2)=CC(=[N+]2CCCCC2)C1	none (no result: miR-122 sensor, E-selectin induc, CFTR F508del cor)
O=C(O)CN1C(=O)/C(=C\c2cc(Br)ccc2OCc2ccc(F)cc2)SC1=S	none (no result: miR-122 sensor)
O=C(C[C@H]1C[C@H]2c3cc(NS(=O)(=O)c4ccc(F)cc4)ccc3O[C@H]2[C@@H](CO)O1)NCc1ccncc1	none
N#C[C@H]1[C@@H](c2ccccc2C2=CCCC2)[C@@H](CO)N1C(=O)C1CCC1	DENV2 CPE rescue 37.4 (no result: miR-122 sensor)
CCN(Cc1ccccc1)c1ccccc1	DENV2 CPE rescue 37 (no result: E-selectin induc)
